In ChEMBL document CHEMBL4351008, “Discovery of novel pyrimidine-based benzothiazole derivatives as potent cyclin-dependent kinase 2 inhibitors with anticancer activity” (Eur J Med Chem, 2019) one finds IC50 and inhibition data, which are given here for 19 compounds.

Broadly, the IC50 is the concentration at which inhibition is half-maximal. A higher IC50 goes with a need for much substance. As usually defined, the inhibition is the percentage by which the read-out fell short of the control. Higher therefore signals strong suppression.

One assay has as its system MDA-MB-231. The experiment in a line: Antiproliferative activity against human MDA-MB-231 cells incubated for 48 hrs by MTT assay. Type of assay: functional, cell-based. To be noted: MDA-MB-231, 48 h. Put shortly:
(§1)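 Cells kept at 37 °C in humidified 5% CO2: MDA-MB-231, MCF-7, HeLa and HCT116 in RPMI-1640; PC-3 in DMEM/F12; both media had 10% FBS. Compounds came from 60 mM DMSO stocks diluted in medium. At 70–80% confluence, cells got fresh medium with compound for 48 h at 37 °C, with 0.1% DMSO as negative control. MTT (5 mg/mL stock) was added for 4 h, and formazan was dissolved in DMSO and read at 570 nm. % inhibition was taken relative to control, IC50 was fitted, and data are mean ± SD of three independent experiments in duplicate.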
For orientation: Formazan colour is commonly taken as a measure of viable cells.

A further assay deals with HeLa. The experiment in a line: Antiproliferative activity against human HeLa cells incubated for 48 hrs by MTT assay. Type of assay: functional, cell-based. Put shortly: as §1
Assay [1] concerns the target CDK2/Cyclin A2 (Homo sapiens) (UniProt P24941+P20248). The experiment in a line: Inhibition of CDK2/cyclin A2 (unknown origin) using histone H1 and ATP as substrate at 1 uM incubated for 40 mins by kinase-glo luminescence assay relative to control. Type of assay: protein-complex assay. A digest of the protocol:
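Recombinant CDK2/cyclin A2 (0.2 µg/mL) was run with 0.1 mg/mL histone H1 and 10 µM ATP in 40 mM Tris pH 7.4, 10 mM MgCl2, 0.1 mg/mL BSA and 1 mM DTT, for 40 min at 30 °C. Compound was tested at 1 µM final, with 1% DMSO final. Remaining ATP was quantified by Kinase-Glo Plus luminescence, which is inversely related to kinase activity.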
(In general: Kinase-Glo measures the ATP left after a reaction by luminescence.)

For a further assay, the system named is PC-3. Briefly: Antiproliferative activity against human PC3 cells incubated for 48 hrs by MTT assay. In kind it is functional, cell-based. The following applies: PC-3, 48 h. Put shortly:
as §1

The subject of another assay is HCT-116. Briefly: Antiproliferative activity against human HCT116 cells incubated for 48 hrs by MTT assay. In kind it is functional, cell-based. The following applies: HCT-116, 48 h. Put shortly: as §1
A further assay deals with MCF7. The experiment in a line: Antiproliferative activity against human MCF7 cells incubated for 48 hrs by MTT assay. Type of assay: functional, cell-based. The following applies: MCF7, 48 h. Put shortly: as §1
For another assay, the target named is CDK2/Cyclin A2 (Homo sapiens, UniProt P24941). Briefly: Inhibition of CDK2/cyclin A2 (unknown origin) using histone H1 and ATP as substrate incubated for 40 mins by kinase-glo luminescence assay. Type of assay: protein-complex assay.

Consider `Cc1ccc2nc(Nc3ccnc(Nc4ccc(S(C)(=O)=O)cc4)n3)sc2c1`, for which the IC50 in the assay with MDA-MB-231 was 4.44 µM; with HeLa, 2.3 µM; in the assay on PC-3, greater than 50 µM; in the assay with HCT-116, 1.75 µM; in the assay on MCF7, greater than 50 µM. The same compound showed an inhibition in assay [1] of 77%.
As to `NS(=O)(=O)c1ccc(Nc2ncc(F)c(Nc3nc4ccccc4s3)n2)cc1`, the IC50 with MDA-MB-231 is 22.6 µM; against CDK2/Cyclin A2, 0.0165 µM; in the assay on HeLa it was 4.52 µM; with PC-3, greater than 50 µM; in the assay on HCT-116, 3.26 µM; with MCF7, greater than 50 µM. In addition, the inhibition in assay [1] came out at 93%.
In the case of `Cc1ccc2nc(Nc3ccnc(Nc4ccc(S(N)(=O)=O)cc4)n3)sc2c1`, the IC50 came to 3.87 µM in the assay on MDA-MB-231; 0.66 µM in the assay with HeLa; 1.64 µM with PC-3; 0.9 µM with HCT-116; 5.74 µM in the assay with MCF7. This compound registered an inhibition in assay [1] of 82%.
For `Cc1cnc(Nc2ccc(S(C)(=O)=O)cc2)nc1Nc1nc2ccccc2s1`, the IC50 in the assay with MDA-MB-231 is 14.8 µM; against CDK2/Cyclin A2 it was 0.0378 µM; with HeLa it was 0.46 µM; in the assay with PC-3, greater than 50 µM; in the assay with HCT-116, 0.76 µM; in the assay with MCF7, 6.55 µM. The compound also returned an inhibition in assay [1] of 90%.
Turning to `NS(=O)(=O)c1ccc(Nc2nccc(Nc3nc4ccccc4s3)n2)cc1`, the IC50 came out at 5 µM in the assay on MDA-MB-231; 2.06 µM in the assay on HeLa; 3.1 µM with PC-3; 5.17 µM in the assay on HCT-116; 15.3 µM with MCF7. Besides, in assay [1], the inhibition is 84%.
Consider `Cc1cnc(Nc2ccc(S(N)(=O)=O)cc2)nc1Nc1nc2ccccc2s1`, for which the IC50 in the assay on MDA-MB-231 is 16.8 µM; against CDK2/Cyclin A2, 0.0217 µM; in the assay with HeLa, 2.8 µM; in the assay with PC-3, greater than 50 µM; in the assay with HCT-116 it was 1.66 µM; in the assay on MCF7 it was greater than 50 µM. The inhibition in assay [1] came to 91%.
With `Cc1cnc(Nc2ccc(S(N)(=O)=O)cc2)nc1Nc1nc2ccc(Cl)cc2s1`, the IC50 worked out at 9.42 µM with MDA-MB-231; 3.73 µM in the assay on HeLa; 5.4 µM in the assay with PC-3; 2.52 µM in the assay on HCT-116; 8.43 µM in the assay on MCF7. In assay [1], this compound returned an inhibition of 90%.
With `CS(=O)(=O)c1ccc(Nc2nccc(Nc3nc4ccccc4s3)n2)cc1`, the half-maximal inhibitory concentration (IC50) was 5.91 µM in the assay on MDA-MB-231; 11.3 µM in the assay on HeLa; 1.71 µM in the assay with PC-3; 8.37 µM in the assay with HCT-116; 10.6 µM in the assay on MCF7. In assay [1], this compound came in with an inhibition of 80%.
As for `Cc1cnc(Nc2ccc(S(C)(=O)=O)cc2)nc1Nc1nc2ccc(Cl)cc2s1`, the IC50 is 5.9 µM in the assay on MDA-MB-231; 4.18 µM in the assay with HeLa; 13.4 µM in the assay with PC-3; 2.5 µM in the assay on HCT-116; 4.32 µM in the assay with MCF7. The compound also registered an inhibition in assay [1] of 81%.
On to `Cc1cnc(Nc2cccc(F)c2)nc1Nc1nc2ccccc2s1`, for which the IC50 in the assay with MDA-MB-231 is greater than 50 µM; in the assay with HeLa, 16.3 µM; in the assay on PC-3 it was greater than 50 µM; in the assay on HCT-116, 27.8 µM; with MCF7, greater than 50 µM.
For the compound `CS(=O)(=O)c1ccc(Nc2nccc(Nc3nc4ccc(F)cc4s3)n2)cc1`, the IC50 is 2.08 µM in the assay with MDA-MB-231; 0.56 µM in the assay with HeLa; 1.94 µM with PC-3; 0.86 µM in the assay with HCT-116; greater than 60 µM with MCF7. This compound also had an inhibition in assay [1] of 89%.
With `Cc1ccc2nc(Nc3nc(Nc4ccc(S(C)(=O)=O)cc4)ncc3F)sc2c1`, the IC50 in the assay with MDA-MB-231 was 14.3 µM; in the assay on HeLa it was 17.2 µM; with PC-3, greater than 50 µM; with HCT-116, 9.18 µM; with MCF7, greater than 50 µM.
With `CS(=O)(=O)c1ccc(Nc2ncc(F)c(Nc3nc4ccccc4s3)n2)cc1`, the IC50 in the assay with MDA-MB-231 worked out at 4.98 µM; against CDK2/Cyclin A2, 0.0127 µM; in the assay with HeLa it was 3.17 µM; with PC-3, 2.83 µM; with HCT-116 it was 3.27 µM; in the assay on MCF7 it was 6.88 µM. In assay [1], this compound came in with an inhibition of 95%.
As to `Cc1cnc(Nc2ccc(S(N)(=O)=O)cc2)nc1Nc1nc2ccc(F)cc2s1`, the IC50 was 7.58 µM in the assay on MDA-MB-231; 3.46 µM with HeLa; 6.98 µM with PC-3; 2.01 µM in the assay on HCT-116; greater than 50 µM in the assay with MCF7.
In the case of `Cc1cnc(Nc2ccc(F)cc2)nc1Nc1nc2ccccc2s1`, the IC50 with MDA-MB-231, in the assay with HeLa, in the assay with PC-3, in the assay on HCT-116 and in the assay with MCF7 was greater than 50 µM throughout.
As for `Cc1cnc(Nc2ccc([N+](=O)[O-])cc2)nc1Nc1nc2ccccc2s1`, the IC50 with MDA-MB-231 was 22.5 µM; with HeLa it was 34.3 µM; with PC-3, greater than 50 µM; in the assay with HCT-116, 6.33 µM; in the assay on MCF7 it was greater than 50 µM.
As for `Cc1cnc(Nc2ccc(Cl)cc2)nc1Nc1nc2ccccc2s1`, the IC50 with MDA-MB-231, in the assay with HeLa, in the assay on PC-3, in the assay with HCT-116 and in the assay with MCF7 was greater than 50 µM in each case.
Consider `CS(=O)(=O)c1ccc(Nc2ncc(F)c(Nc3nc4ccc(F)cc4s3)n2)cc1`, for which the IC50 was 8.9 µM in the assay on MDA-MB-231; greater than 50 µM in the assay on HeLa; greater than 50 µM in the assay on PC-3; greater than 50 µM in the assay with HCT-116; greater than 50 µM in the assay on MCF7.
Turning to `Cc1ccc2nc(Nc3nc(Nc4ccc(S(N)(=O)=O)cc4)ncc3F)sc2c1`, the IC50 in the assay with MDA-MB-231 was 6.39 µM; against CDK2/Cyclin A2, 0.0214 µM; with HeLa, 1.89 µM; in the assay on PC-3 it was 4.96 µM; in the assay with HCT-116 it was 1.46 µM; in the assay with MCF7 it was 24.5 µM. This compound also showed an inhibition in assay [1] of 92%.
